Data published in ChEMBL document CHEMBL4431328, “Development of a Single-Chain Peptide Agonist of the Relaxin-3 Receptor Using Hydrocarbon Stapling” (J Med Chem, 2016).
Calls of active or inactive are those of the source. No cut-off for these calls is given here. Where a SMILES comes first, the peptide text is derived from it. Bridges are numbered along the chain shown (N, C = ends). [ ]: non-standard residue; d: D form. S5 = C=CCCC[C@](C)(N)C(=O)O; hCys = N[C@@H](CCS)C(=O)O

Columns and labels:
Relaxin-3 receptor 2 [1] = target: T1, Relaxin-3 receptor 2 (Homo sapiens, UniProt Q8TDU9); experiment: Displacement of Eu-INSL5 from human RXFP4 receptor expressed in CHOK1 cells by time-resolved fluorescent whole cell binding assay; format: cell-based
Relaxin-3 receptor 2 [2] = target: T1, Relaxin-3 receptor 2; experiment: Agonist activity at human RXFP4 receptor expressed in CHOK1 cells cotransfected with beta-galactosidase assessed as inhibition of forskolin-stimulated cAMP by beta-galactosidase reporter gene assay; format: functional, cell-based
[3] = target: T2, Relaxin receptor 1 (Homo sapiens) (UniProt Q9HBX9); experiment: (§1) Agonist activity at RXFP1 receptor (unknown origin) expressed in HEK-293T cells cotransfected with beta-galactosidase assessed as cAMP activation by beta-galactosidase reporter gene assay; format: functional, cell-based
T2 sequence (whole entry): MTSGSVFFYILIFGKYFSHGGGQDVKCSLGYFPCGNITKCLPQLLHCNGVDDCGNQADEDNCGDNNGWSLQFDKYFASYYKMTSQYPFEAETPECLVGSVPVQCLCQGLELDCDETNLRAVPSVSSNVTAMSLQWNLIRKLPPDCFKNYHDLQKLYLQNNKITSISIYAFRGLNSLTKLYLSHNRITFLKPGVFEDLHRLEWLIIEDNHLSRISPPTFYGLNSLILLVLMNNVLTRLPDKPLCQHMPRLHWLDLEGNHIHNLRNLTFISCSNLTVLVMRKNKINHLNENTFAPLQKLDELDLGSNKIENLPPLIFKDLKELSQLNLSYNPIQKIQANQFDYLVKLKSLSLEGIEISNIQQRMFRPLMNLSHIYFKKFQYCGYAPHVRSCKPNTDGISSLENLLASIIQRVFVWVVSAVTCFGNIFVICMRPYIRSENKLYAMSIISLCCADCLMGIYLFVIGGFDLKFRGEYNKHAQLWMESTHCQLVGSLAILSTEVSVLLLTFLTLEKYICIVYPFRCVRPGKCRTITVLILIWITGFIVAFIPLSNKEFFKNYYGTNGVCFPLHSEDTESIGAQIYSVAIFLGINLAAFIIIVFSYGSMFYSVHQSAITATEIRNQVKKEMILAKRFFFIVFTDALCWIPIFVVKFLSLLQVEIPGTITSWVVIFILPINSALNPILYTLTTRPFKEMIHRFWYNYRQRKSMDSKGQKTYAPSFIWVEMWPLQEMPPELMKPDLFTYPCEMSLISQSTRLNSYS
How it was run: (§2)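 Tested for RXFP1 activation at concentrations up to 10 µM, alongside the […] as a reference.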

Relaxin-3 receptor 1 [4] = target: T3, Relaxin-3 receptor 1 (Homo sapiens, UniProt Q9NSD7); experiment: Displacement of Eu-H3/15 from human RXFP3 receptor expressed in CHOK1 cells by time-resolved fluorescent whole cell binding assay; format: cell-based
T3 sequence (Q9NSD7 whole entry): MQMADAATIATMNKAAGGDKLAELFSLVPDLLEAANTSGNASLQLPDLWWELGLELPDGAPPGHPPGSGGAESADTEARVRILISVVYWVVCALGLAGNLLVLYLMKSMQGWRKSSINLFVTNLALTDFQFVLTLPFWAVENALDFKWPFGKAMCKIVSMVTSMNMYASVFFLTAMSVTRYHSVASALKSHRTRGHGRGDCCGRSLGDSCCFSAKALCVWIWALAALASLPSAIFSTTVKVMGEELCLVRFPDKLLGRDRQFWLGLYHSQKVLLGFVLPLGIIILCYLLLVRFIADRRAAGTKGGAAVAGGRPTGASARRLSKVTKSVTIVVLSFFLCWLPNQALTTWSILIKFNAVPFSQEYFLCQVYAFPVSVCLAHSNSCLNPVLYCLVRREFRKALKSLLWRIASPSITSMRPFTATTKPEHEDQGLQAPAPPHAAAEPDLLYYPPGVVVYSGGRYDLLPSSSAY

[5] = target: T2, Relaxin receptor 1 (Homo sapiens); experiment: Agonist activity at RXFP1 receptor (unknown origin) expressed in HEK-293T cells cotransfected with beta-galactosidase assessed as cAMP activation at 10 uM by beta-galactosidase reporter gene assay; format: functional, cell-based; how it was run: as §2
Relaxin-3 receptor 1 [6] = target: T3, Relaxin-3 receptor 1; experiment: Agonist activity at human RXFP3 receptor expressed in CHOK1 cells cotransfected with beta-galactosidase assessed as inhibition of forskolin-stimulated cAMP by beta-galactosidase reporter gene assay; format: functional, cell-based
Relaxin receptor 1 = target: T4, Relaxin receptor 1 (Homo sapiens, UniProt Q9HBX9); experiment: as §1; format: functional, cell-based; how it was run: as §2
T4 sequence (Q9HBX9 whole entry): T2 sequence (whole entry)

T1 sequence (Q8TDU9 whole entry): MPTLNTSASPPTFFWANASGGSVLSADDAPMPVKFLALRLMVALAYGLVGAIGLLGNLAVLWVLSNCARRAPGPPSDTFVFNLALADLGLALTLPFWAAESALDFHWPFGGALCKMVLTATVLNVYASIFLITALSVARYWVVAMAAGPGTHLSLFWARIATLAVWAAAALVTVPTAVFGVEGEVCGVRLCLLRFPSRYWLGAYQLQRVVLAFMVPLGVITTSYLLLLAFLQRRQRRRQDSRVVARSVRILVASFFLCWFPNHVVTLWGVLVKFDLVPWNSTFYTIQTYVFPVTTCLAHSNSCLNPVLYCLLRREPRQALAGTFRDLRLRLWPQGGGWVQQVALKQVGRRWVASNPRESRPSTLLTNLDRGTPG

Ki (Relaxin-3 receptor 2 [1]) [nM] | EC50 (Relaxin-3 receptor 2 [2]) [nM] | pEC50 [3] | Ki (Relaxin-3 receptor 1 [4]) [nM] | Activity [5] | EC50 (Relaxin-3 receptor 1 [6]) [nM] | pKi (Relaxin-3 receptor 2 [1]) | EC50 (Relaxin receptor 1) [nM] | SMILES
407 | 191 | inactive | 151 | inactive | 4.47 | – | – | CC[C@H](C)[C@@H]1NC(=O)[C@H](Cc2ccccc2)NC(=O)[C@@](C)(NC(=O)[C@H](CCCNC(=N)N)NC(=O)CNC(=O)[C@@H](N)CO)CCC/C=C/CCC[C@@](C)(C(=O)N[C@H](C(=O)N[C@H](C(=O)N[C@@H](Cc2ccccc2)C(=O)N[C@H](C(=O)N[C@@H](CO)C(=O)NCC(=O)NCC(=O)N[C@@H](CO)C(=O)N[C@@H](CCCNC(=N)N)C(=O)N[C@@H](Cc2c[nH]c3ccccc23)C(=O)O)[C@@H](C)O)[C@@H](C)CC)C(C)C)NC(=O)[C@H](CCCNC(=N)N)NC1=O (H-SGR[S5]FIR[S5]VIFTSGGSRW-OH; staple (E) 4-8)
> 10000 | 2750 | inactive | 575 | inactive | > 10000 | – | – | CC[C@H](C)[C@H](NC(=O)[C@H](Cc1ccccc1)NC(=O)[C@H](CCC(=O)O)NC(=O)[C@H](CCCNC(=N)N)NC(=O)CNC(=O)[C@H](CO)NC(=O)[C@H](CC(C)C)NC(=O)[C@@H](N)CCCNC(=N)N)C(=O)N[C@@H](CCCNC(=N)N)C(=O)N[C@@]1(C)CCC/C=C\CCC[C@@](C)(C(=O)N[C@@H](CO)C(=O)NCC(=O)NCC(=O)N[C@@H](CO)C(=O)N[C@@H](CCCNC(=N)N)C(=O)N[C@@H](Cc2c[nH]c3ccccc23)C(=O)O)NC(=O)[C@H](Cc2ccccc2)NC(=O)[C@H]([C@@H](C)CC)NC(=O)[C@H](C(C)C)NC1=O (H-RLSGREFIR[S5]VIF[S5]SGGSRW-OH; staple (Z) 10-14)
> 10000 | 537 | – | – | inactive | > 1000 | – | – | CC[C@H](C)[C@@H]1NC(=O)[C@H](Cc2ccccc2)NC(=O)[C@@H](NC(=O)[C@H](CCCNC(=N)N)NC(=O)CNC(=O)[C@H](CO)NC(C)=O)CCC(=O)NCCCC[C@@H](C(=O)N[C@H](C(=O)N[C@H](C(=O)N[C@@H](Cc2ccccc2)C(=O)N[C@H](C(=O)N[C@@H](CO)C(=O)NCC(=O)NCC(=O)N[C@@H](CO)C(=O)N[C@@H](CCCNC(=N)N)C(=O)N[C@@H](Cc2c[nH]c3ccccc23)C(=O)O)[C@@H](C)O)[C@@H](C)CC)C(C)C)NC(=O)[C@H](CCCNC(=N)N)NC1=O (Ac-SGREFIRKVIFTSGGSRW-OH; lactam 4-8)
– | > 10000 | inactive | 603 | inactive | > 10000 | inactive | – | CC[C@H](C)[C@H](NC(=O)[C@H](Cc1ccccc1)NC(=O)[C@H](CCC(=O)O)NC(=O)[C@H](CCCNC(=N)N)NC(=O)CNC(=O)[C@H](CO)NC(=O)[C@H](CC(C)C)NC(=O)[C@H](CCCNC(=N)N)NC(C)=O)C(=O)N[C@@H](CCCNC(=N)N)C(=O)N[C@@]1(C)CCC/C=C\CCC[C@@](C)(C(=O)N[C@@H](CO)C(=O)NCC(=O)NCC(=O)N[C@@H](CO)C(=O)N[C@@H](CCCNC(=N)N)C(=O)N[C@@H](Cc2c[nH]c3ccccc23)C(=O)O)NC(=O)[C@H](Cc2ccccc2)NC(=O)[C@H]([C@@H](C)CC)NC(=O)[C@H](C(C)C)NC1=O (Ac-RLSGREFIR[S5]VIF[S5]SGGSRW-OH; staple (Z) 10-14)
– | 123 | inactive | – | inactive | 3.55 | – | – | CC[C@H](C)[C@@H]1NC(=O)[C@H](Cc2ccccc2)NC(=O)[C@@](C)(NC(=O)[C@H](CCCNC(=N)N)NC(=O)CNC(=O)[C@H](CO)NC(=O)[C@H](CC(C)C)NC(=O)[C@@H](N)CCCNC(=N)N)CCC/C=C/CCC[C@@](C)(C(=O)N[C@H](C(=O)N[C@H](C(=O)N[C@@H](Cc2ccccc2)C(=O)N[C@H](C(=O)N[C@@H](CO)C(=O)NCC(=O)NCC(=O)N[C@@H](CO)C(=O)N[C@@H](CCCNC(=N)N)C(=O)N[C@@H](Cc2c[nH]c3ccccc23)C(=O)O)[C@@H](C)O)[C@@H](C)CC)C(C)C)NC(=O)[C@H](CCCNC(=N)N)NC1=O (H-RLSGR[S5]FIR[S5]VIFTSGGSRW-OH; staple (E) 6-10)
– | – | – | 229 | inactive | 11.7 | – | – | CC[C@H](C)[C@@H]1NC(=O)[C@H](Cc2ccccc2)NC(=O)[C@@](C)(NC(=O)[C@H](CCCNC(=N)N)NC(=O)CNC(=O)[C@H](CO)NC(=O)[C@H](CC(C)C)NC(=O)[C@H](CCCNC(=N)N)NC(=O)[C@@H](NC(=O)CNC(C)=O)C(C)C)CCC/C=C/CCC[C@@](C)(C(=O)N[C@H](C(=O)N[C@H](C(=O)N[C@@H](Cc2ccccc2)C(=O)N[C@H](C(=O)N[C@@H](CO)C(=O)NCC(=O)NCC(=O)N[C@@H](CO)C(=O)N[C@@H](CCCNC(=N)N)C(=O)N[C@@H](Cc2c[nH]c3ccccc23)C(=O)O)[C@@H](C)O)[C@@H](C)CC)C(C)C)NC(=O)[C@H](CCCNC(=N)N)NC1=O (Ac-GVRLSGR[S5]FIR[S5]VIFTSGGSRW-OH; staple (E) 8-12)
275 | 316 | inactive | 93.3 | inactive | 4.47 | – | – | CC[C@H](C)[C@@H]1NC(=O)[C@H](Cc2ccccc2)NC(=O)[C@@](C)(NC(=O)[C@H](CCCNC(=N)N)NC(=O)CNC(=O)[C@H](CO)NC(=O)[C@H](CC(C)C)NC(=O)[C@H](CCCNC(=N)N)NC(=O)[C@@H](NC(=O)CN)C(C)C)CCC/C=C/CCC[C@@](C)(C(=O)N[C@H](C(=O)N[C@H](C(=O)N[C@@H](Cc2ccccc2)C(=O)N[C@H](C(=O)N[C@@H](CO)C(=O)NCC(=O)NCC(=O)N[C@@H](CO)C(=O)N[C@@H](CCCNC(=N)N)C(=O)N[C@@H](Cc2c[nH]c3ccccc23)C(=O)O)[C@@H](C)O)[C@@H](C)CC)C(C)C)NC(=O)[C@H](CCCNC(=N)N)NC1=O (H-GVRLSGR[S5]FIR[S5]VIFTSGGSRW-OH; staple (E) 8-12)
> 10000 | 3720 | – | 2510 | inactive | > 10000 | – | – | CC[C@H](C)[C@@H]1NC(=O)[C@H](Cc2ccccc2)NC(=O)[C@@H](NC(=O)[C@H](CCCNC(=N)N)NC(=O)CNC(=O)[C@H](CO)NC(C)=O)CCSSCC[C@@H](C(=O)N[C@H](C(=O)N[C@H](C(=O)N[C@@H](Cc2ccccc2)C(=O)N[C@H](C(=O)N[C@@H](CO)C(=O)NCC(=O)NCC(=O)N[C@@H](CO)C(=O)N[C@@H](CCCNC(=N)N)C(=O)N[C@@H](Cc2c[nH]c3ccccc23)C(=O)O)[C@@H](C)O)[C@@H](C)CC)C(C)C)NC(=O)[C@H](CCCNC(=N)N)NC1=O (Ac-SGR[hCys]FIR[hCys]VIFTSGGSRW-OH; disulfide 4-8)
– | – | – | – | inactive | – | – | > 10000 | CC[C@H](C)[C@H](NC(=O)[C@H](C)NC(=O)[C@@H](NC(=O)[C@H](CCC(N)=O)NC(=O)[C@H](C)NC(=O)[C@H](CCCNC(=N)N)NC(=O)[C@@H](NC(=O)[C@H](CC(C)C)NC(=O)[C@H](CCC(=O)O)NC(=O)[C@H](CCCNC(=N)N)NC(=O)CNC(=O)[C@H](CS)NC(=O)[C@H](CC(C)C)NC(=O)[C@H](CCCCN)NC(=O)[C@@H](NC(=O)[C@@H](NC(=O)[C@H](CCC(=O)O)NC(=O)[C@H](CCC(=O)O)NC(=O)[C@H](CCSC)NC(=O)[C@H](Cc1c[nH]c2ccccc12)NC(=O)[C@H](CO)NC(=O)[C@@H](N)CC(=O)O)C(C)C)[C@@H](C)CC)C(C)C)[C@@H](C)CC)C(=O)N[C@@H](CS)C(=O)NCC(=O)N[C@@H](CCSC)C(=O)N[C@@H](CO)C(=O)N[C@H](C(=O)N[C@@H](Cc1c[nH]c2ccccc12)C(=O)N[C@@H](CO)C(=O)O)[C@@H](C)O
